The list is not random: actives were taken first. Their share in the collection is about 2.4%.
Rpn11 inh: Rpn11 (human) deubiquitinase inhibition; O00487; human 26S proteasome, Ub4-pepOG fluorescence polarization; 20S core pre-blocked with epoxomicin; inhibition, % at 20 µM; 360,000 tested, 0.59% active;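 active = inhibition at 20 µM, scaled to each plate's controls, above about 33%, limit read from the data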
HNF4A DNA FP: change in binding of human HNF4 alpha to DNA; HNF4a-FITC DNA binding, fluorescence polarization, 1 h; activity change, % at 10 µM; 360,000 tested, 0.3% active; P41235; in the data active = activity change above about 30%, passing the limit was not always enough
Target sequence (P41235 whole entry, looked up): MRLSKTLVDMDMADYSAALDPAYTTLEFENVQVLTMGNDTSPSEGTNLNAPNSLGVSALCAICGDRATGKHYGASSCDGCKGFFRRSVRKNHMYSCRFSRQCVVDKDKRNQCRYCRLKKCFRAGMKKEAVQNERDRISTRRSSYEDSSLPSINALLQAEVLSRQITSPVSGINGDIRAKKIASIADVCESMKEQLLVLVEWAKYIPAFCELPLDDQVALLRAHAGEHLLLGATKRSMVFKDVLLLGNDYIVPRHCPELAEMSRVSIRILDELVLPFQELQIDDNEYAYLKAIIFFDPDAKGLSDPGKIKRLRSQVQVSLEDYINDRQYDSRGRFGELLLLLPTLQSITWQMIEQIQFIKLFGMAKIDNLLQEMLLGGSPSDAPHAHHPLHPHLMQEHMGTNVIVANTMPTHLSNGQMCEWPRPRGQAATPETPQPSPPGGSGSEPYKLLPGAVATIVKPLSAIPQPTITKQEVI
PREPL inh: inhibits the human prolyl oligopeptidase-like enzyme. Q4J6C6. recombinant PREPL, fluorescence polarization activity-based probe. inhibition, % at 5.96 µM. 320,000 tested, 0.68% active; in the data active = inhibition above about 43%;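 note: 0% = enzyme with DMSO and 100% = wells lacking enzyme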
TbMetRS inhib: blocks T. brucei methionyl-tRNA synthetase activity; AID 624268; inhibition, % at 11.9 µM; 360,000 tested, 0.4% active; purified T. brucei MetRS, ATP depletion, Kinase-Glo luminescence;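 active = inhibition above a per-plate cutoff of the control wells' mean inhibition plus 3 SD, cut at about 5.5% in these data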;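 note: 0% = DMSO wells median and 100% = median of wells with control inhibitor compound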
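Assay system: T. brucei methionyl-tRNA synthetase, purified | Medium: HEPES buffer with MgCl2, KCl, DTT, spermine, BSA, pyrophosphatase | Compound: 11.9 µM single point | Incubation: 15 min enzyme-compound preincubation, 2 h reaction, 10 min detection, 25 °C | Measured by: Kinase-Glo luciferase luminescence reporting remaining unconsumed ATP | Measure: % inhibition normalized to control-well medians | Replication: Singlicate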
CSN deneddyl inh: inhibitors of human CSN-mediated cullin deneddylation | 360,000 tested, 0.38% active | inhibition, % at 12.5 µM | Purified CSN, SCF-Nedd8-OG deneddylation, fluorescence polarization;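 active = pattern-corrected inhibition above about 35%, with an unprinted fluorescence ratio check between 0.5 and 1.5, limit read from the data, passing the limit was not always enough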;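 note: 0% = enzyme with substrate and 100% = substrate without enzyme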
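Assay system: purified human Csn5 enzyme expressed in HEK293T cells; measure: % inhibition; also added: SCFSkp2-Nedd8OG substrate at 10 nM final; technique: fluorescence polarization; times: reaction 90 min, room temperature; medium: Tris buffer pH 7.5, NaCl, DTT, Tween-20, trehalose, ovalbumin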
Neddylation inh: inhibitors of human cullin neddylation; P61081+Q13564; TR-FRET cullin neddylation, biochemical; 360,000 tested, 0.58% active; AID 651699; inhibition, % at 25 µM; in the data active = inhibition above about 36%
Rpn11 confirm: Rpn11 inhibition confirmation, single concentration | shares compounds with Rpn11 inh | purified human 26S proteasome, Ub4-pepOG fluorescence polarization; proteasome pretreated with epoxomicin | inhibition, % at 20 µM | 1,900 tested, 29% active
MMP-2 inh: blocks human MMP-2, flagging nonselective RPN11 hits. shares compounds with Rpn11 inh. recombinant MMP-2, FRET peptide cleavage fluorescence. inhibition, % at 20 µM. 1,900 tested, 4% active;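 note: human MMP-2 activated beforehand with APMA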
Thrombin FP: thrombin (bovine) inhibition counter-screen; shares compounds with Rpn11 inh; bovine thrombin cleavage of Ub4-pepOG, fluorescence polarization; 1,900 tested, 13% active; inhibition, % at 20 µM;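 active = mean inhibition at least 40% at 20 µM, or signal 3 deviations below plate average, so some actives read negative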;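 note: plate controls were thrombin with DMSO for no effect and buffer wells lacking thrombin for full effect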
The depositor's hits bear a star; / = no result given; + = active, no number. Cut-off read from the data, not from the text of the source, unless noted: active = inhibition above about 40%; inactive = the rest.

SMILES | Rpn11 inh | HNF4A DNA FP | PREPL inh | TbMetRS inhib | CSN deneddyl inh | Neddylation inh | Rpn11 confirm | MMP-2 inh | Thrombin FP
COc1cc(/C=C/c2nc3ccccc3s2)cc(OC)c1O | 47* | 10 | 15 | -1 | 8 | / | 4 | -19 | 10
O=C(COC(=O)c1cccc2ccccc12)NCC1CCCO1 (centres undefined) | -2 | 1 | 10 | -1 | -4 | 5 | / | / | /
Cc1cc(=O)oc2c(CN3CCCCC3)c(O)ccc12 | -7 | 2 | / | 0 | -3 | / | / | / | /
O=C(N/N=C/c1cc(Br)c(O)c(Br)c1)c1cc2c(ccc3ccccc32)o1 | 74* | -17 | / | 0 | 12 | 51* | 59* | -6 | 139*
CCOc1ccc(C(=O)Nc2ccc(NC(=O)c3ccco3)c(Cl)c2)cc1Cl | -4 | -1 | 20 | 1 | 2 | / | / | / | /
O=C(CCC(=O)c1cccs1)OCC(=O)N1CCN(C(=O)c2ccco2)CC1 | 33* | 35* | 3 | 0 | 1 | 7 | -4 | -20 | -8
O=C(c1cc(-c2cccc(Cl)c2)nc2ccccc12)N1CCCC1 | 5 | 1 | 16 | 0 | -2 | -27 | / | / | /
Cc1ccc(C2C(/C=C3/SC(=S)NC3=O)=C(c3cccs3)Oc3ccccc32)cc1 (centres undefined) | 49* | -4 | 7 | 0 | 4 | -20 | 45* | 41* | 16
Cc1ccc2c(c1)S/C(=C/c1ccc[n+](C)c1)N2CCO | 5 | 0 | 15 | -1 | 1 | -40 | / | / | /
COc1cc(/C=C2/C(=O)NN(c3ccc(Cl)cc3)C2=O)cc(OC)c1O | 63* | 3 | -4 | 0 | 23 | 4 | 62* | -53 | 54*
O=C(CN1C(=O)CCC1=O)Nc1ccc2c3c(cccc13)CC2 | 102* | 2 | 7 | -1 | 0 | 28 | 7 | -12 | 1
CC(=O)c1cccc(NC(=O)c2cccc3c(-c4cccc(C(N)=O)c4)coc23)c1 | + | 1 | / | 0 | 22 | -12 | 31 | -25 | 57*
COc1ccc(CCn2c(N)c(C#N)c3nc4ccccc4nc32)cc1OC | 16 | 0 | 11 | 4 | 1 | 15 | / | / | /
O=C(Nc1cccc2nsnc12)c1ccc(-c2ccc(Br)cc2)o1 | 53* | 19 | 10 | -1 | 21 | / | 12 | -21 | -5
CC(=Nc1ccc(C)cc1C)c1sc2ccccc2c1O | 38* | 21 | 15 | 0 | 6 | 44* | 25 | 10 | 2
CCC1CCCCN1c1ccc([N+](=O)[O-])cc1/C=N/NC(=O)Cn1c2ccccc2c(=O)c2ccccc21 (centres undefined) | 36* | 14 | 5 | 0 | 7 | 13 | 25 | 0 | 8
O=C(Cc1cccs1)N(Cc1cccs1)C1(C(=O)NC2CCCC2)CCCCC1 | 136* | 0 | 9 | 0 | -3 | -1 | 2 | -6 | 6
Cc1ccc(N(C(=O)CCC(=O)Nc2cc(C)on2)C(C(=O)NC2CCCC2)c2ccccc2)cc1 (centres undefined) | 0 | 3 | 13 | -1 | 4 | -3 | / | / | /
Cc1ccc(CNC(=O)CCSCc2cccc(F)c2)cc1 | -4 | -6 | -21 | 0 | -2 | 4 | / | / | /
CSc1ccc(NC(=O)CSc2nc3[nH]c(=O)cc(O)c3s2)cc1 | 40* | -22 | 18 | 0 | 8 | 8 | 42* | 31 | 18
CCCn1cc(CN2CCCC(C(=O)c3ccc4c(c3)OCO4)C2)c(C)n1 (centres undefined) | -2 | 3 | 16 | 0 | 1 | 9 | / | / | /
O=C(/C=C/c1ccccc1[N+](=O)[O-])OCC(=O)N1CCN(c2ccccc2)CC1 | -3 | 1 | / | 0 | -3 | -31 | / | / | /
Fc1ccc(NC(=S)N2CCOCC2)cc1Cl | 0 | 2 | 7 | 0 | -2 | 11 | / | / | /
CCC[C@@H](CN1CCC[C@H]1CN1C(N)=NC[C@@H]1Cc1ccccc1)N1C[C@@H](Cc2ccccc2)N(CCc2ccc(Cl)c(Cl)c2)C1=N | -47 | 6 | 32 | 0 | 1 | -12 | / | / | /
Cc1cc(O)c(-c2cc(C(=O)NCCc3ccc(S(N)(=O)=O)cc3)[nH]n2)cc1C | -4 | 3 | 14 | 0 | -1 | 1 | / | / | /
SMILES | Rpn11 inh | HNF4A DNA FP | PREPL inh | TbMetRS inhib | CSN deneddyl inh | Neddylation inh | Rpn11 confirm | MMP-2 inh | Thrombin FP
Cc1sc2nc(CSc3nnc(Cc4cccs4)n3C3CCCCC3)[nH]c(=O)c2c1C | 72* | 30 | 10 | 0 | 15 | 12 | 102* | -7 | 59*
CCCCCCC1(C)NC(=O)N(C(C)C(=O)Nc2ccc(N3CCOCC3)cc2)C1=O (centres undefined) | 2 | 1 | 15 | 0 | -4 | -1 | / | / | /
Cc1cccn2c(=O)c3cc(C(N)=S)c(=N)n(CCCN4CCOCC4)c3nc12 | 51* | 9 | 39 | 0 | 37* | / | 4 | 49* | -3
Cc1cc(NC(=O)CCC(=O)N(c2ccccc2)C(C(=O)NC2CCCC2)c2ccccc2)no1 (centres undefined) | 44* | -2 | 11 | -1 | -2 | 0 | -17 | -52 | -14
COC(=O)c1c(-c2cccnc2)csc1NC(=O)c1cc(C)on1 | 76* | 24 | 14 | 0 | 15 | 15 | 53* | -18 | 32
Cc1cc2nc3c(=O)[nH]c(=S)[nH]c3nc2cc1NC(=O)C(F)(F)F | -90 | -40 | 23 | 1 | -27 | -56 | / | / | /
Cc1onc(-c2ccccc2)c1C(=O)N/N=C/c1cc(Br)c(O)c(Br)c1 | 42* | -1 | / | 0 | 1 | 18 | 2 | 31 | 4
FC(F)(F)c1ccccc1Cc1c(-c2cccc(Br)c2)nc2c3ccccc3ccn12 | 42* | 16 | / | 0 | 6 | 14 | 10 | -2 | 11
CCc1ccc(OCC(=O)NNC(=O)c2cc(S(=O)(=O)N(C)C)ccc2N2CCCC2)cc1 | 44* | -1 | 6 | 0 | 3 | 25 | 56* | 17 | 3
O=C(Nc1ccc2c(c1)CCC2)c1cc(S(=O)(=O)N2CCN(c3ccccc3)CC2)ccc1Cl | 64* | 22 | 3 | 0 | 6 | -54 | 41* | 14 | -50
NS(=O)(=O)c1ccc(NC(=O)c2ccc(-c3ccccc3)cc2)cc1 | 101* | -32 | / | -1 | 34 | -26 | 119* | 13 | 18

Bioassay records from PubChem.
